Measurements as given in ChEMBL document CHEMBL4265912, “Design, synthesis and identification of novel substituted 2-amino thiazole analogues as potential anti-inflammatory agents targeting 5-lipoxygenase” (Eur J Med Chem, 2018).

T1: Polyunsaturated fatty acid 5-lipoxygenase (Homo sapiens) (UniProt P09917)
T1 sequence (whole entry): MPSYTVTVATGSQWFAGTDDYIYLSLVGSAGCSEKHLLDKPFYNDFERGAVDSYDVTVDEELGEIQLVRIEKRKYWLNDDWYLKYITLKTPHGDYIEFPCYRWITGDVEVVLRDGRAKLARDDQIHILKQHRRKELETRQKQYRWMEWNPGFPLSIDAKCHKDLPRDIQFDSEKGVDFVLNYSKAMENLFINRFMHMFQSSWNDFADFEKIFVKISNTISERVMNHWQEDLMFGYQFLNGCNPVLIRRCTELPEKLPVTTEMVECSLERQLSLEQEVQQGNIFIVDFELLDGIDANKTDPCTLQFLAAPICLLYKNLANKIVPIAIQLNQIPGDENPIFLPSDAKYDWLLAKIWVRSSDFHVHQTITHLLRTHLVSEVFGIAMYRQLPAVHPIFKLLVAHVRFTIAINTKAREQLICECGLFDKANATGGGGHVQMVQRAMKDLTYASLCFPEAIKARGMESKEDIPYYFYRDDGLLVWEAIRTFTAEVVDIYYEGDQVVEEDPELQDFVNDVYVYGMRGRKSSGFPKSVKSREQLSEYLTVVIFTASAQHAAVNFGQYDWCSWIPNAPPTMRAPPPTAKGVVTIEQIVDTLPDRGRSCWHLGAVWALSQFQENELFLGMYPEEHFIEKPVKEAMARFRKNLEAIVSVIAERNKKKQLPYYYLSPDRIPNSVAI

T2: Polyunsaturated fatty acid 5-lipoxygenase (Homo sapiens, UniProt P09917)
T2 sequence (P09917 whole entry): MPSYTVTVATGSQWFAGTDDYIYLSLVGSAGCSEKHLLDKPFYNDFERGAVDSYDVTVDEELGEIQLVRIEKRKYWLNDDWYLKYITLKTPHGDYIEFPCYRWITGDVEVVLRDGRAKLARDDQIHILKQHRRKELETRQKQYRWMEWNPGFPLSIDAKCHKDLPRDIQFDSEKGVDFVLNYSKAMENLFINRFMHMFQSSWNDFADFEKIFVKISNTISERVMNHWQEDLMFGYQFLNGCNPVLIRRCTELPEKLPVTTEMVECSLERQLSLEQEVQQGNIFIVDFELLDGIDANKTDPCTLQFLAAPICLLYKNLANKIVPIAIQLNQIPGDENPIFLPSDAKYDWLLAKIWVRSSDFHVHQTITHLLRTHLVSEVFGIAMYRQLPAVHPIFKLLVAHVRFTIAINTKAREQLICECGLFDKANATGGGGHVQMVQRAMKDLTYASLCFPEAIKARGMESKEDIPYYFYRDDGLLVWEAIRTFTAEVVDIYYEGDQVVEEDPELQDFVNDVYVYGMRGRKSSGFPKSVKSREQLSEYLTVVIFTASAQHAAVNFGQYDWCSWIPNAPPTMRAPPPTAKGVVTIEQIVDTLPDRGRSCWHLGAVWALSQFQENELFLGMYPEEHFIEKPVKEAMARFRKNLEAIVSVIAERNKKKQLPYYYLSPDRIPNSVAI

B1: Polyunsaturated fatty acid 5-lipoxygenase (Homo sapiens), P09917 (protein)
chain: MPSYTVTVATGSQWFAGTDDYIYLSLVGSAGCSEKHLLDKPFYNDFERGAVDSYDVTVDEELGEIQLVRIEKRKYWLNDDWYLKYITLKTPHGDYIEFPCYRWITGDVEVVLRDGRAKLARDDQIHILKQHRRKELETRQKQYRWMEWNPGFPLSIDAKCHKDLPRDIQFDSEKGVDFVLNYSKAMENLFINRFMHMFQSSWNDFADFEKIFVKISNTISERVMNHWQEDLMFGYQFLNGCNPVLIRRCTELPEKLPVTTEMVECSLERQLSLEQEVQQGNIFIVDFELLDGIDANKTDPCTLQFLAAPICLLYKNLANKIVPIAIQLNQIPGDENPIFLPSDAKYDWLLAKIWVRSSDFHVHQTITHLLRTHLVSEVFGIAMYRQLPAVHPIFKLLVAHVRFTIAINTKAREQLICECGLFDKANATGGGGHVQMVQRAMKDLTYASLCFPEAIKARGMESKEDIPYYFYRDDGLLVWEAIRTFTAEVVDIYYEGDQVVEEDPELQDFVNDVYVYGMRGRKSSGFPKSVKSREQLSEYLTVVIFTASAQHAAVNFGQYDWCSWIPNAPPTMRAPPPTAKGVVTIEQIVDTLPDRGRSCWHLGAVWALSQFQENELFLGMYPEEHFIEKPVKEAMARFRKNLEAIVSVIAERNKKKQLPYYYLSPDRIPNSVAI

What was measured:
[1] = target: T1, Polyunsaturated fatty acid 5-lipoxygenase (Homo sapiens); assay: Inhibition of recombinant human 5-LOX expressed in Escherichia coli BL21 at 10 uM using arachidonic acid as substrate by UV-vis spectrophotometric method relative to control
How it was run: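 Partially purified human 5-LOX, expressed in E. coli BL21 (IPTG induction, ammonium sulfate precipitation, 100000 × g supernatant). Buffer: 25 mM HEPES pH 7.3, EDTA, 10 mM CaCl2, 4 mM ATP; compound in 2% DMSO added at 4 °C; started with 30 μM AA. 5-HPETE read at 236 nm. Single point at 10 μM; IC50 from inhibition-versus-concentration curves; three repeats.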

[2] = Antioxidant activity assessed as DPPH radical scavenging activity at 20 uM measured after 30 mins; format: functional
How it was run: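 Test compound at 20 μM added to 0.1 mM DPPH in methanol, incubated 30 min at room temperature in dark; absorbance read at 517 nm; ascorbic acid reference; percent scavenging calculated; three repeats, mean ± SEM.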

[3] = target: T2, Polyunsaturated fatty acid 5-lipoxygenase; assay: Inhibition of recombinant human 5-LOX expressed in Escherichia coli BL21 using arachidonic acid as substrate by UV-vis spectrophotometric method
How it was run: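 Partially purified human 5-LOX, expressed in E. coli BL21 (IPTG induction, ammonium sulfate precipitation, 100000 × g supernatant). Buffer: 25 mM HEPES pH 7.3, EDTA, 10 mM CaCl2, 4 mM ATP; compound in 2% DMSO added at 4 °C; started with 30 μM AA.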

[4] = target: T1, Polyunsaturated fatty acid 5-lipoxygenase (Homo sapiens); assay: Inhibition of recombinant human 5-LOX pseudoperoxidase activity expressed in Escherichia coli BL21 assessed as compound redox activity by measuring decrease in 13(S)-HpODE product formation at 10 uM by UV-vis spectrophotometric method; parameters: scale not given: the % may be the effect or the level left
How it was run: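 Pseudoperoxidase: 10 μM inhibitor (1:1 to substrate) starts reaction in 50 mM potassium phosphate pH 7.4, 0.3 mM CaCl2, 0.1 mM EDTA, 200 μM ATP, 10 μM 13(S)-HPODE with 5-LOX; loss of hydroperoxide followed at 234 nm over 300 s, relative to control.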

[5] = compound: COc1ccc(-c2nc(N(c3ccccc3)c3ccccc3)sc2C(=O)c2ccccc2)cc1; assay: Competitive inhibition of recombinant human 5-LOX expressed in Escherichia coli BL21 assessed as Vmax for substrate at 5 uM using arachidonic acid as substrate by Lineweaver-Burk plot analysis (reference value: 0.39 +/- 0.02 nmol/min)
[6] = compound: COc1ccc(-c2nc(N(c3ccccc3)c3ccccc3)sc2C(=O)c2ccccc2)cc1; assay: Competitive inhibition of recombinant human 5-LOX expressed in Escherichia coli BL21 assessed as Vmax for substrate at 10 uM using arachidonic acid as substrate by Lineweaver-Burk plot analysis (reference value: 0.39 +/- 0.02 nmol/min)
[7] = compound: COc1ccc(-c2nc(N(c3ccccc3)c3ccccc3)sc2C(=O)c2ccccc2)cc1; assay: Competitive inhibition of recombinant human 5-LOX expressed in Escherichia coli BL21 assessed as Km for substrate at 5 uM using arachidonic acid as substrate by Lineweaver-Burk plot analysis (reference value: 0.42 +/- 0.15 microM)
[8] = compound: COc1ccc(-c2nc(N(c3ccccc3)c3ccccc3)sc2C(=O)c2ccccc2)cc1; assay: Competitive inhibition of recombinant human 5-LOX expressed in Escherichia coli BL21 assessed as Km for substrate at 10 uM using arachidonic acid as substrate by Lineweaver-Burk plot analysis (reference value: 0.42 +/- 0.15 microM)
[9] = compound: O=C(NC(=S)N1CCN(c2ccccc2)CC1)c1ccccc1; assay: Mixed non-competitive inhibition of recombinant human 5-LOX expressed in Escherichia coli BL21 assessed as Vmax for substrate at 5 uM using arachidonic acid as substrate by Lineweaver-Burk plot analysis (reference value: 0.48 +/- 0.02 nmol/min)
[10] = compound: O=C(NC(=S)N1CCN(c2ccccc2)CC1)c1ccccc1; assay: Mixed non-competitive inhibition of recombinant human 5-LOX expressed in Escherichia coli BL21 assessed as Vmax for substrate at 10 uM using arachidonic acid as substrate by Lineweaver-Burk plot analysis (reference value: 0.48 +/- 0.02 nmol/min)
[11] = compound: O=C(NC(=S)N1CCN(c2ccccc2)CC1)c1ccccc1; assay: Mixed non-competitive inhibition of recombinant human 5-LOX expressed in Escherichia coli BL21 assessed as Km for substrate at 5 uM using arachidonic acid as substrate by Lineweaver-Burk plot analysis (reference value: 0.7761 +/- 0.22 microM)
[12] = compound: O=C(NC(=S)N1CCN(c2ccccc2)CC1)c1ccccc1; assay: Mixed non-competitive inhibition of recombinant human 5-LOX expressed in Escherichia coli BL21 assessed as Km for substrate at 10 uM using arachidonic acid as substrate by Lineweaver-Burk plot analysis (reference value: 0.7761 +/- 0.22 microM)

Molecule | inhibition [1] | Activity [2] | further results
COc1ccc(C(=O)NC(=S)N(c2ccccc2)c2ccccc2)cc1 | 19.2% | 8.1% | –
O=C(NC(=S)N1CCN(c2ccccc2)CC1)c1ccc([N+](=O)[O-])cc1 | 76.6% | 20.3% | –
COc1ccc(C(=O)NC(=S)N2CCCCC2)cc1 | 86% | 21.8% | IC50 [3]: 3300 nM
COc1ccc(-c2nc(N(c3ccccc3)c3ccccc3)sc2C(=O)c2ccccc2)cc1 | 92.8% | 11.8% | IC50 [3]: 900 nM; Activity [4]: 29.4%
O=C(NC(=S)N1CCCCC1)c1ccc(F)cc1 | 80.7% | 5.9% | IC50 [3]: 3800 nM
O=C(c1ccccc1)c1sc(N2CCCCC2)nc1-c1ccccc1 | 85.2% | 8.5% | IC50 [3]: 3100 nM; Activity [4]: 0.6%
CN(c1ccccc1)c1nc(-c2ccccc2)c(C(=O)c2ccccc2)s1 | 67.8% | 4.6% | –
O=C(c1ccccc1)c1sc(N(c2ccccc2)c2ccccc2)nc1-c1ccc([N+](=O)[O-])cc1 | 79.6% | -2.8% | –
COc1ccc(C(=O)NC(=S)N(C)Cc2ccccc2)cc1 | 26.5% | 7.4% | –
O=C1O[C@H]([C@@H](O)CO)C(O)=C1O | – | 84.1% | –
O=C(NC(=S)N1CCN(c2ccccc2)CC1)c1ccccc1 | 91.3% | 24.1% | IC50 [3]: 1400 nM; Activity [4]: -46.2%
O=C(NC(=S)N1CCCCC1)c1ccccc1 | 56.8% | 23.7% | –
O=C(NC(=S)N1CCOCC1)c1ccccc1 | 79.4% | 19.1% | –
O=C(c1ccccc1)c1sc(N2CCOCC2)nc1-c1ccccc1 | 85.3% | 9.5% | IC50 [3]: 2300 nM; Activity [4]: 2.1%
O=C(c1ccccc1)c1sc(N2CCN(c3ccccc3)CC2)nc1-c1ccc([N+](=O)[O-])cc1 | 67.8% | 8.2% | –
COc1ccc(-c2nc(N(C)Cc3ccccc3)sc2C(=O)c2ccccc2)cc1 | 17.7% | -1.9% | –
O=C(NC(=S)N(c1ccccc1)c1ccccc1)c1ccccc1 | 73.3% | 11.3% | –

Molecule | inhibition [1] | Activity [2] | further results
COc1ccc(C(=O)NC(=S)N2CCOCC2)cc1 | 68.3% | 3.9% | –
COc1ccc(-c2nc(N3CCCCC3)sc2C(=O)c2ccccc2)cc1 | 62% | 9.6% | –
O=C(NC(=S)N1CCN(c2ccccc2)CC1)c1ccc(F)cc1 | 23.6% | 6.3% | –
O=C(NC(=S)N1CCCC1)c1ccccc1 | 24.5% | 25.6% | –
CN(Cc1ccccc1)C(=S)NC(=O)c1ccccc1 | 80.7% | 18.4% | –
COc1ccc(-c2nc(N3CCN(c4ccccc4)CC3)sc2C(=O)c2ccccc2)cc1 | 53.1% | 7.8% | –
CN(Cc1ccccc1)c1nc(-c2ccccc2)c(C(=O)c2ccccc2)s1 | 53.1% | 3.6% | –
COc1ccc(C(=O)NC(=S)N2CCN(c3ccccc3)CC2)cc1 | 36.8% | 3.7% | –
O=C(c1ccccc1)c1sc(N2CCN(c3ccccc3)CC2)nc1-c1ccccc1 | 38.3% | -0.7% | –
O=C(NC(=S)N(c1ccccc1)c1ccccc1)c1ccc([N+](=O)[O-])cc1 | 30.9% | 4.7% | –
O=C(c1ccccc1)c1sc(N2CCOCC2)nc1-c1ccc(F)cc1 | 50.2% | -0.8% | –
CN(C(=S)NC(=O)c1ccccc1)c1ccccc1 | 78.7% | 13.2% | –
O=C(NC(=S)N1CCOCC1)c1ccc(F)cc1 | 29.5% | 9.1% | –
O=C(c1ccccc1)c1sc(N(c2ccccc2)c2ccccc2)nc1-c1ccccc1 | 48.6% | -4.7% | –
O=C(c1ccccc1)c1sc(N2CCCC2)nc1-c1ccccc1 | 75.3% | -2.9% | –
CC(c1cc2ccccc2s1)N(O)C(N)=O (configuration not stated) | – | 17.8% | –
B1 | – | – | Vmax [5]: 0.38 nmol/min; Vmax [6]: 0.38 nmol/min; Km [7]: 0.99 µM; Km [8]: 1.51 µM; Vmax [9]: 0.4 nmol/min; Vmax [10]: 0.34 nmol/min; Km [11]: 0.79 µM; Km [12]: 0.767 µM
